# Test results reported in the array DNA melting data of Ke et al. (doi:10.1101/2024.01.08.574731).
# What was measured:
# [1] = folding enthalpy; higher = less favourable; fluorescence melt of hairpins on a sequencing array, two-state fit; conditions: sodium 0.088 M
# How it was run: (§1)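 Cy3 fluorescence of library hairpins on a sequenced MiSeq flow cell, with annealed Cy3 and quencher oligos, was imaged in 50 mM Na-HEPES pH 8.0, 25 mM NaCl in 2.5 °C steps up to 60 °C. Signals were normalised to pre-quench Cy3 and to control variants. Melting temperature and folding enthalpy came from bootstrapped two-state fits, inverse-variance combined over four replicates. Fitted temperatures were raised by 9.35 °C to match UV melts.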
# [2] = melting temperature; fluorescence melt of hairpins on a sequencing array, two-state fit, raised by 9.35 °C to match UV melts; conditions: sodium 0.088 M
# How it was run: as §1
Sequence,folding enthalpy [1],Tm [2]
GATCGTACGGACGATC ((((((....)))))),-45.6 kcal/mol,54.4 °C
GGGGTCGCGAAAGCGCCC (((..(((....)))))),-16.4 kcal/mol,60.7 °C
GCCGCGCGAAAGCTAGGC (((..((....))..))),-28.2 kcal/mol,62.5 °C
GAGATCCGAAAGGAGCTC (((.(((....))).))),-44.9 kcal/mol,60.8 °C
GTTCTTCGAAAGAAAAAC (((.(((....))).))),-12.6 kcal/mol,25.4 °C
GCCAAGCGAAAGCATAGC ((.(.((....)).).)),-12.9 kcal/mol,30.7 °C
GCCCTCGCGAAAGCGGGC (((..(((....)))))),-14.2 kcal/mol,59.6 °C
GTCTGTGGAAACATGGAC (((..((....))..))),-26.8 kcal/mol,37.3 °C
GTATGGCCGAAAGGCTAC (((..(((....)))))),-7.75 kcal/mol,30 °C
GCATGGGGAAACCCATAC (.(((((....))))).),-15.6 kcal/mol,36.5 °C
GCTCATCGAAAGATAAGC (((.(((....))).))),-23.8 kcal/mol,39.6 °C
GTGGTTCGAAAGAATCAC (((.(((....))).))),-47.5 kcal/mol,53.7 °C
GCCTGGCGAAAGCGAAGC ((.(.((....)).).)),-7.77 kcal/mol,31.9 °C
GATCCGTGCCCGGATC ((((((....)))))),-50.9 kcal/mol,56.6 °C
GCGTTATCACGC ((((....)))),-22.5 kcal/mol,50.6 °C
GGATAAGGAAACTTGTCC (((.(((....))).))),-29.6 kcal/mol,39.2 °C
GGGTATGGAAACGTATCC ((.((.(....).)).)),-19.8 kcal/mol,30.5 °C
GCCCTAGGAAACTAGGGC (((((((....))))))),-31.2 kcal/mol,67.5 °C
GTTCAAGGAAACTCGAAC ((((.((....)).)))),-11.7 kcal/mol,28.7 °C
GTAAGCGGAAACGCTCAC ((.((((....)))).)),-13.4 kcal/mol,37.7 °C
GATCCGCGGTCGGATC ((((((....)))))),-42.7 kcal/mol,57.2 °C
GCGTTCGAAAGAAATCGC ((((((....)))..))),-25 kcal/mol,35.2 °C
GGGCTCGAAAGAGATCCC ((((((....)))..))),-18.9 kcal/mol,47.8 °C

Sequence,folding enthalpy [1],Tm [2]
GGAACTGGAAACAGTCCC ((.((((....)))).)),-25.4 kcal/mol,40 °C
GTGATCGAAAGATCAC ((((((....)))))),-37.1 kcal/mol,67.4 °C
GCATCGCGAAAGCTATGC ((((.((....)).)))),-24.1 kcal/mol,59 °C
GAGGGAACGAAAGTTCTC (((..(((....)))))),-13.7 kcal/mol,37.7 °C
GAACCGAAAGGTTC (((((....))))),-25.6 kcal/mol,67.7 °C
GCTGTGGGAAACCACAAC (.(((((....))))).),-15.8 kcal/mol,39.2 °C
GCCTCCGGAAACGGAGAC (.(((((....))))).),-15.8 kcal/mol,47 °C
GCGATTCGAAAGAAACGC (((.(((....))).))),-47.3 kcal/mol,55.7 °C
GATCTTTAAAAGATC ((((((...)))))),-23 kcal/mol,39.9 °C
GCACACGGAAACATGTGC (((((.(....).))))),-35.2 kcal/mol,47.4 °C
GTGCCCACGAAAGTGCAC (((..(((....)))))),-15.5 kcal/mol,44.9 °C
GCATATGCGAAAGCATGC (((..(((....)))))),-14.8 kcal/mol,48.2 °C
GGTAGCGGAAACGCTGTC (..((((....))))..),-13.4 kcal/mol,34.8 °C
GGTCTCGGAAACGGGACC ((((.((....)).)))),-44 kcal/mol,57.5 °C
GAACACCGAAAGGTTTC (((.(((....)))))),-20.5 kcal/mol,37.4 °C
GATCCAGAGTTGGATC ((((((....)))))),-39.8 kcal/mol,49.2 °C
GGTTAAGGAAACTTGACC (((.(((....))).))),-30.1 kcal/mol,40.3 °C
GCATGCGAAAGCAAATGC ((((((....)))..))),-24.9 kcal/mol,52.6 °C
GCTAAGGCGAAAGCCAGC (((..(((....)))))),-16 kcal/mol,48.6 °C
GATCAACCATTGATC ((((((...)))))),-29 kcal/mol,38.8 °C
GCGAGAACGAAAGTTCGC (((..(((....)))))),-15 kcal/mol,55.4 °C
GGCTTGGGAAACTGAGCC ((((..(....)..)))),-32.9 kcal/mol,45.7 °C
GTCTTCCCGAAAGGGGAC (((..(((....)))))),-12.5 kcal/mol,35.9 °C

Sequence,folding enthalpy [1],Tm [2]
GGCACGTCGAAAGACGCC (((..(((....)))))),-11 kcal/mol,40.7 °C
GAGTAGGGAAACCTGCTC (((.(((....))).))),-34.5 kcal/mol,48.5 °C
GCGTCGAACGC ((((...)))),-18.2 kcal/mol,50.3 °C
GGGGGGGGAAACTCCCCC (((((.(....).))))),-20.3 kcal/mol,64.3 °C
GATCGCGCGTGCGATC ((((((....)))))),-26.4 kcal/mol,67.9 °C
AGGGGGAAACCCCT (((((....))))),-17.5 kcal/mol,53.5 °C
GTGATAGGAAACTATCGC (.(((((....))))).),-38.2 kcal/mol,46.3 °C
GCTGCTGGAAACGGCAGC (((((.(....).))))),-44.6 kcal/mol,63.1 °C
GCTGCTTCGAAAGAAAGC (((..(((....)))))),-18 kcal/mol,39.6 °C
GGTGGTCGAAAGACTACC (((.(((....))).))),-43.2 kcal/mol,57 °C
GGATGCGAAAGCATTCC ((((((....))).))),-16.9 kcal/mol,55.9 °C
GTCAGGCCGAAAGGCGAC (((..(((....)))))),-18 kcal/mol,46.9 °C
GTAGAAGAAATTCTAC ((((((....)))))),-26.5 kcal/mol,39.4 °C
GATCCTACAAGGATC ((((((...)))))),-33.6 kcal/mol,54.5 °C
GGTACCGGAAACGGTGTC (..((((....))))..),-13.4 kcal/mol,36.7 °C
GGCGCCGGAAACGACGCC ((((.((....)).)))),-33.6 kcal/mol,66.4 °C
GTGGTCTCGAAAGAGCAC (((..(((....)))))),-25.9 kcal/mol,48.8 °C
GATGACGAAAGTCTGATC ((((((....)))..))),-12.1 kcal/mol,33.1 °C
GAAGCAGGAAACTGCTCC (.(((((....))))).),-12.6 kcal/mol,41.3 °C
GGTGCACCGAAAGGTACC (((..(((....)))))),-11.6 kcal/mol,37.6 °C
GTATTCTCGAAAGAGTAC (((..(((....)))))),-7.69 kcal/mol,22.9 °C
GTCTTCGAAAGAATGAC ((((((....))).))),-25 kcal/mol,37.9 °C
GCGACGCGAAAGCTGCGC (((..((....))..))),-23.7 kcal/mol,61.9 °C

Sequence,folding enthalpy [1],Tm [2]
GTACTAGGAAACTAGTAC (((((((....))))))),-40.1 kcal/mol,52.3 °C
GCCTAAGCGAAAGCTGGC (((..(((....)))))),-24.3 kcal/mol,52.3 °C
GGCTTATCGAAAGATGCC (((..(((....)))))),-24.1 kcal/mol,39.8 °C
GTACTCCGAAAGGAATAC (((.(((....))).))),-26 kcal/mol,37.7 °C
GTCTGGGGAAACCCAGAC (((((((....))))))),-37.6 kcal/mol,68.5 °C
GCACGATCGAAAGATTGC (((..(((....)))))),-18.7 kcal/mol,31.7 °C
GATCGCAATGCGATC ((((((...)))))),-33 kcal/mol,68.5 °C
GCGCTCGAAAGAGATCGC ((((((....)))..))),-24.7 kcal/mol,45.8 °C
GATCACTACGTGATC ((((((...)))))),-39.7 kcal/mol,61.7 °C
GCCGTTTCGAAAGAAGGC (((..(((....)))))),-22.4 kcal/mol,44.3 °C
GATCCATACTTGGATC ((((((....)))))),-37.3 kcal/mol,54.4 °C
GATGCCCGAAAGGGGATC (((.(((....))).))),-21.9 kcal/mol,59 °C
GGCCCCGAAAGGGTGCC ((((((....))).))),-23.3 kcal/mol,66.1 °C
GCAGAGCGAAAGCTAAGC ((..(((....)))..)),-15.1 kcal/mol,43.8 °C
CGGACGGAAACGTCGCCG ((((((....)))..))),-12.1 kcal/mol,34.5 °C
GATCTTTACTAAGATC ((((((....)))))),-38 kcal/mol,45 °C
GTGATCGAAAGATTACAC ((((((....)))..))),-20 kcal/mol,38.5 °C
GTCCGGGGAAACTCGGGC (.(((.(....).))).),-21.4 kcal/mol,47.8 °C
GTTTTTGGAAACAAAGAC ((.((((....)))).)),-24.5 kcal/mol,34 °C
GGCGTTACGAAAGTAGCC (((..(((....)))))),-39.7 kcal/mol,55 °C
GTCATGGGAAACTATGAC (((((.(....).))))),-29.1 kcal/mol,45 °C
GCACCCGAAAGGGCATGC ((((((....)))..))),-15 kcal/mol,41 °C
GATCATCCACATGATC ((((((....)))))),-34.7 kcal/mol,46.4 °C
